Test results reported in article PMC9486889 (Japanese Journal of Clinical Oncology, 2022).

How the values were obtained:
[1] = Plasma and urine pharmacokinetics, Cycle 1; type: in vivo, Japanese patients
In short: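 Oral 30 or 40 mg BIW. In Cycle 1, plasma was sampled on Days 1 and 25 from pre-dose to 72 h post-dose. Urine was collected in three 24-h intervals after the Day 1 and Day 25 doses. Parent drug and metabolites were measured by LC/MS–MS. The PK population received ≥1 Cycle 1 dose and had ≥1 measured post-dose concentration.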

[2] = Cardiovascular assessments; type: in vivo, Japanese patients
HDAC3 = conditions: cited from earlier work
HDAC2 = conditions: cited from earlier work
[3] = test system: relapsed or refractory non-Hodgkin's lymphoma; test: Anti-tumor activity; type: in vivo, Japanese patients
[4] = 40 mg BIW cohort, seven patients
[5] = NHL other than ATL, 30 mg BIW, 5 patients
[6] = NHL other than ATL, 40 mg BIW, 3 patients

Nc1cc(F)ccc1NC(=O)c1ccc(CNC(=O)/C=C/c2cccnc2)cc1 [HBI-8000, tucidinostat]
Administered dose excreted unchanged in urine over the dosing interval, average ([1]; 30 mg cohort): 25.3%
Administered dose excreted unchanged in urine over the dosing interval, average ([1]; 40 mg cohort): 21.9%
half-life ([1]; human, plasma, oral, 40 mg, Mean t1/2, 30 and 40 mg, Days 1 and 25): 17.1 to 21.6 h
AUC(0-inf) ([1]; human, plasma, po, 30 mg): 4000 ng·h/mL
AUC(0-inf) ([1]; human, plasma, po, 40 mg): 7160 ng·h/mL
Tmax ([1]; human, plasma, po, 40 mg, Median tmax, single and repeat oral administration, 30 and 40 mg): 2.42 to 5 h
Absolute QTcF >450 ms ([2]; 30 mg BIW cohort): three
QTcF increase of >30 ms from baseline ([2]; 40 mg BIW cohort): three
Absolute QTcF prolonged to >500 ms ([2]; both cohorts): none
QTcF increase >60 ms from baseline ([2]; both cohorts): none
Inhibition of HDAC activity (HDAC3): selectively inhibits
Inhibition of HDAC activity (HDAC2): selectively inhibits
Stable disease after the first cycle ([3]; 30 mg BIW cohort): three of six
Disease control (CR + CRu + PR + SD) ([3]; 30 mg BIW cohort, six patients): 66.7%
ORR ([3]; 30 mg BIW cohort, six patients): 16.7%
Objective response ([3]; 40 mg BIW cohort): five of seven
Partial responders with adult T-cell leukemia-lymphoma ([3]; 40 mg BIW cohort): three
Disease control (CR + CRu + PR + SD) [3, 4]: 100%
ORR [3, 4]: 71.4%
Best overall response: PR ([3]; ATL, 30 mg BIW, 1 patient): 0 (0) n (%)
Best overall response: SD ([3]; ATL, 30 mg BIW, 1 patient): 1 (100) n (%)
Disease control (CR, PR or SD) ([3]; ATL, 30 mg BIW, 1 patient): 1 (100) n (%)
Objective response (CR or PR) ([3]; ATL, 30 mg BIW, 1 patient): 0 (0.0) n (%)
Best overall response: PR ([3]; ATL, 40 mg BIW, 4 patients): 3 (75.0) n (%)
Best overall response: SD ([3]; ATL, 40 mg BIW, 4 patients): 1 (25.0) n (%)
Disease control (CR, PR or SD) ([3]; ATL, 40 mg BIW, 4 patients): 4 (100) n (%)
Objective response (CR or PR) ([3]; ATL, 40 mg BIW, 4 patients): 3 (75.0) n (%)
Objective response ([3]; NHL other than ATL, 30 mg BIW cohort): 20%
Best overall response: CR [3, 5]: 0 (0) n (%)
Best overall response: CRu [3, 5]: 1 (20.0) n (%)
Best overall response: PD [3, 5]: 2 (40.0) n (%)
Best overall response: SD [3, 5]: 2 (40.0) n (%)
Disease control (CR, CRu, PR or SD) [3, 5]: 3 (60.0) n (%)
Objective response (CR, CRu or PR) [3, 5]: 1 (20.0) n (%)
Objective response ([3]; NHL other than ATL, 40 mg BIW cohort): 66.7%
Best overall response: CR [3, 6]: 1 (33.3) n (%)
Best overall response: CRu [3, 6]: 1 (33.3) n (%)
Best overall response: PD [3, 6]: 0 (0) n (%)
Best overall response: SD [3, 6]: 1 (33.3) n (%)
Disease control (CR, CRu, PR or SD) [3, 6]: 3 (100) n (%)
Objective response (CR, CRu or PR) [3, 6]: 2 (66.7) n (%)
Responses in patients with ATL ([3]; both cohorts): three out of five
